Runt-SMMHC FRET: inhibitors of human RUNX1 Runt domain binding to CBFb-SMMHC. Cerulean-Runt/Venus-CBFb-SMMHC FRET ratio 530/480, 1 h. Q01196+Q13951. inhibition, % at 20 µM. hit rate 0.74% among 220,000. AID 1434;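 active = mean inhibition across duplicate retests at 20 µM reaching about 50%, limit read from the data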;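 also: 0% = DMSO wells and 100% = wells with excess untagged CBFb-SMMHC; inhibitors lower the FRET ratio by blocking Runt binding to CBFb-SMMHC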
RanGTP-Imp inh: inhibitors of RanGTP-importin-beta interaction, primary screen, biochemical, FRET, CFP-Ran, YFP-importin-beta, homogeneous | cell-free CFP-Ran/YFP-importin-beta FRET ratio | inhibition, % (test concentration not listed) | hit rate 1.1% among 300,000 | AID 2216;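 active = more than half of the replicate wells show a fall in the fluorescence ratio signal beyond about 16%, limit read from the data, passing the limit was not always enough; inconclusive = exactly half of the replicate wells pass the set limit; inactive = fewer than half of replicates pass the limit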;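 also: 0% = DMSO wells and 100% = Ran loaded with GDP instead of GTP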
Hck-Nef inh: blocks Nef-activated human Hck kinase. P08631. Recombinant Hck-YEEI plus Nef, Z-Lyte FRET kinase assay. inhibition, % at 20 µM. hit rate 0.68% among 220,000. AID 463187;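 active = Hck-Nef kinase inhibition above about 50%, limit read from the data; inactive = inhibition below that limit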;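 also: 0% = DMSO with Hck plus Nef and 100% = Hck alone without Nef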
Target sequence (P08631 whole entry, looked up): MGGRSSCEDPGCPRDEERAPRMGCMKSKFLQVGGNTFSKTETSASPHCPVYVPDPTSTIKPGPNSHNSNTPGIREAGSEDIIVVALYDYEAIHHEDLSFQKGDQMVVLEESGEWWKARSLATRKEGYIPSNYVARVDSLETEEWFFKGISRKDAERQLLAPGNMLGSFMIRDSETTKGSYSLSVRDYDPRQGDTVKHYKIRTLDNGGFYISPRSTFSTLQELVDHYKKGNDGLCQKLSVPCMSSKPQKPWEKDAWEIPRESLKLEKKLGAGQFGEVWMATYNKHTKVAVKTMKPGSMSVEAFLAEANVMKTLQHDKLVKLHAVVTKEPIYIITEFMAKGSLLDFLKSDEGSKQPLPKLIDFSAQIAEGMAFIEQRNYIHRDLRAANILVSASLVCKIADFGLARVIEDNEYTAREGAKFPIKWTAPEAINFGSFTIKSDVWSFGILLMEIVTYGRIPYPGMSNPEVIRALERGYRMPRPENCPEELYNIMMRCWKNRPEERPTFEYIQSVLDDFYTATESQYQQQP
Runt-CBFb FRET: Runt domain-CBFb interaction inhibition | Cerulean-Runt/Venus-CBFb FRET ratio 530/480, 1 h | inhibition, % at 20 µM | AID 1496 | hit rate 0.46% among 220,000 | Q01196+Q13951;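 active = inhibition over about 50% at 20 µM in the single-dose screen, limit read from the data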;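 also: 0% = DMSO wells and 100% = excess unlabeled CBFb competitor control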
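Reagent – Venus-CBFb binding partner, 100 nM · Assay system – Cerulean-tagged RUNX1 Runt domain (FRET donor) fusion protein · Input – 100 nM per protein · Incubation – two 1 h room-temperature incubations shielded from light · Measured by – FRET fluorescence · Medium – Tris buffer pH 7.5 with salts and BSA · Benchmarks – unlabeled CBFb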
YIC FRET counter: counter-screen: alters YIC FRET probe signal. shares compounds with RanGTP-Imp inh. Purified YIC probe, intramolecular FRET ratio YFP/CFP. IC50, µM. hit rate 40% among 1,000. AID 435026;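 active = fitted half-maximal inhibitory concentration no more than tenfold above the top dose tested; inconclusive = flat fit with 30 to 70% activity, or poor fit; inactive = half-maximal concentration beyond tenfold above the top dose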
* = called active by the depositor; i = inactive; ? = inconclusive; · = no result given. The list is not random: actives were taken first. Their share in the collection is about 1.8%.

SMILES	Runt-SMMHC FRET	RanGTP-Imp inh	Hck-Nef inh	Runt-CBFb FRET	YIC FRET counter
O=C(O)COc1ccc(F)cc1Br	-0.5	25.5*	-6.3	1.1	>50
COc1ccc(-n2c(SCC#N)nc3c(sc(=S)n3-c3ccccc3)c2=O)c(OC)c1	·	0.4	·	·	·
CNC(=O)c1c(NC(=O)c2ccc(S(=O)(=O)N3CCCC3)cc2)sc2c1CCN(C(C)C)C2	·	12.9	·	·	·
COC(=O)C1=CN(c2ccc(OC)cc2)C=C(C(=O)OC)C1c1cccc(F)c1	·	17.5*	·	·	7.51*
Cc1nc2c(C)cccn2c(=O)c1NC(=O)c1cccs1	·	3.6	·	·	·
Cn1c(N/N=C/c2cc3ccccc3nc2Cl)nc2ccccc21	-0.1	17.3*	-3.4	1.9	i
O=C1CC(N2CCc3ccccc32)C(=O)N1c1ccc(F)cc1 (stereo unspecified)	·	-2.1	17.4	·	·
COCCNC(=O)c1cnn2c(C(F)F)cc(-c3ccc(C)cc3)nc12	92.2	18.0*	-6.5	45.6	42.4*
CCOC(=O)N1CCN(c2cc(=O)n(Cc3ccc(F)cc3)c(=O)[nH]2)CC1	-0.6	25.8*	15.1	-2.0	>50
CCN(CC)S(=O)(=O)c1ccc(/C=C/C(=O)Nc2ccc(F)cc2F)cc1	0.5	20.8*	0.7	0.0	>50
OCCCNC(=S)Nc1ccc(Br)cc1Cl	0.8	-0.5	4.3	-1.3	·
CC(=O)Nc1sc(N/N=C\c2ccccc2)nc1-c1cccs1	-3.0	4.4	13.6	12.2	·
CC1=Nc2ccccc2/C1=C\c1nc(-c2ccc(F)cc2)oc1O	-3.2	22.2*	2.4	-18.5	>26
CC(=O)[C@@H]1[C@@H](C)N(Cc2ccccc2)C(=O)N[C@H]1c1cccc(C(F)(F)F)c1	-1.1	19.8*	25.9	-1.2	>50
CC(C)(C)n1cnc2cc(NCc3ccc(Br)cc3)ccc21	·	22.7*	·	·	>50
CCc1ccc(CNc2ccc3c(c2)ncn3CC)cc1	·	17.5*	·	·	>50
COc1ccc2oc(=O)c(C(=O)Nc3ccccc3O)cc2c1	-8.3	-2.9	15.8	0.7	·
COc1cccc(OCC(O)CNC2CCCC2)c1 (stereo unspecified)	·	-2.7	·	·	·
CCc1ccc(NC(=S)N(Cc2cccc(Br)c2)CC2CCC(C(=O)O)CC2)cc1 (stereo unspecified)	-2.0	-1.3	23.3	-5.2	·
CCN(CC)S(=O)(=O)c1ccc2oc(C(=O)NCCCN3CCOCC3)c(C)c2c1	-0.4	17.0*	0.1	-0.3	>50
O=C(O)C1C2CCC(C2)C1C(=O)NCCc1ccc(F)cc1 (stereo unspecified)	·	21.0*	·	·	>50
Cn1c(NC(=O)c2ccc(C(C)(C)C)cc2)cc(=O)n(C)c1=O	-3.3	·	0.2	-1.2	·
CC(C)(C)C(=O)NC(=S)Nc1ccc(S(=O)(=O)Nc2nccs2)cc1	-11.8	17.5*	-13.4	2.7	>50
CCN(/N=C/C=C/c1ccccc1)c1cc(=O)n(C)c(=O)[nH]1	1.4	27.3*	3.2	1.4	>50
COc1cc2c(cc1OC)C(c1ccccc1Cl)N(C)CC2 (stereo unspecified)	·	-1.8	·	·	·
SMILES	Runt-SMMHC FRET	RanGTP-Imp inh	Hck-Nef inh	Runt-CBFb FRET	YIC FRET counter
Cc1ccc(Cl)cc1-n1c(=O)cc(N2CC(C)OC(C)C2)[nH]c1=O (stereo unspecified)	-5.7	56.2*	4.7	0.3	>50
COCCn1c(=NC(=O)CCS(=O)(=O)c2ccccc2)sc2cc(F)ccc21	·	0.4	·	·	·
O=C(CSc1n[nH]c(=O)[nH]c1=O)N/N=C/C=C/c1ccccc1	0.5	0.3	0.1	2.1	·
COc1ccc([N+](=O)[O-])cc1NC(=O)CSc1ncccn1	-1.3	19.7*	-10.7	1.5	>50
CCc1ccc(-c2nc(CSCC(=O)N3CCN(c4ccccn4)CC3)c(C)o2)cc1	-2.4	18.5*	-1.3	-3.1	>50
COC(=O)CCC(=O)OC1(C)C(=O)C2=CN(C(CO)CO)C(c3ccc(OC)cc3)=CC2=C(Br)C1=O (stereo unspecified)	22.4	8.4	7.9	18.5	·
Cc1nn(C)cc1/C=C/C(=O)c1ccccc1	2.1	2.5	6.6	1.2	·
Cc1ccc(N=Cc2cc3c(cc2[N+](=O)[O-])OCO3)cc1[N+](=O)[O-]	·	20.4*	·	·	>50
Cc1cc2oc3cc(NCCC4CCCN4C)ccc3c(=O)c2cc1C (stereo unspecified)	·	31.1*	·	·	8.89*
CCN(Cc1ccccc1)C(=O)CN1C(=O)NC(CC)(c2ccc(F)cc2)C1=O (stereo unspecified)	·	23.5*	·	·	>50
CC1=C(C(=O)OCC(C)C)C(c2cc3c(cc2Br)OCO3)NC(=O)N1C (stereo unspecified)	0.1	2.3	0.6	-2.6	·
COc1cccc(C(C)NC(=O)C2CCCC2)c1 (stereo unspecified)	·	-0.5	·	·	·
